In ChEMBL document CHEMBL1131244, “New alkenyldiarylmethanes with enhanced potencies as anti-HIV agents which act as non-nucleoside reverse transcriptase inhibitors” (J Med Chem, 1998):

Key:
CEM-SS [1] = test: Inhibitory concentration for cytopathicity of HIV-1 RF in CEM-SS cells; NA means there was no observed inhibition of HIV-1 cytopathicity up to the cytotoxic concentration in uninfected cells.; type: functional, cell-based
Summary of the method: (§1)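 XTT cytoprotection assay in CEM-SS cells infected with HIV-1 RF, with uninfected cultures for cytotoxicity, in presence of fetal calf serum. Data as percent of uninfected drug-free control. EC50 is 50% protection from cytopathicity; CC50 is 50% cell death in uninfected cells; TI = CC50/EC50. Triplicates on each of two sister plates, plate EC50s averaged. Confirmed by supernatant RT and p24.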

CCRF-CEM = test: The compound is evaluated for the cytotoxic concentration for the mock-infected CEM cells; type: functional; conditions: Homo sapiens; summary of the method: as §1
[2] = biological target: T1, Human immunodeficiency virus type 1 reverse transcriptase (Human immunodeficiency virus 1, UniProt Q72547); test: Inhibitory activity against human immunodeficiency virus (HIV) - 1 reverse transcriptase with rCdG as the template primer
Summary of the method: (§2)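 Reactions stopped with ice-cold 10% trichloroacetate, filtered through GF/C membrane, washed with ethanol, radiolabel counted by Cerenkov counting. AZTTP and nevirapine as positive controls; IC50 reported.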

[3] = The compound is evaluated for the therapeutic index, which is the CC50 divided by the EC50; type: functional; summary of the method: as §1
[4] = biological target: Human immunodeficiency virus type 1 integrase (Human immunodeficiency virus 1, UniProt Q7ZJM1); test: The compound is evaluated for the inhibitory against HIV -1 integrase. NI refers to no inhibition.
Human immunodeficiency virus type 1 integrase, sequence (Q7ZJM1 whole entry): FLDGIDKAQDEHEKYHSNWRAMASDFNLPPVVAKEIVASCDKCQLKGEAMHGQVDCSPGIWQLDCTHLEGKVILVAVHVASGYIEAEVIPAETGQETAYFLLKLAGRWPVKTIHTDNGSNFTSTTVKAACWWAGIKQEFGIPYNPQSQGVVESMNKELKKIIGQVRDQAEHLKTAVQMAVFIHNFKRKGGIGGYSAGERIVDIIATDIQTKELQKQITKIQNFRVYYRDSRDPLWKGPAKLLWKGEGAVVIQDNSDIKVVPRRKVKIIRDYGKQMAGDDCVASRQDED

[5] = biological target: T1, Human immunodeficiency virus type 1 reverse transcriptase; test: The compound is evaluated for the inhibitory against HIV -1 reverse transcriptase with rAdT as the template primer.; summary of the method: as §2
[6] = biological target: Human immunodeficiency virus 1 nucleocapsid (Human immunodeficiency virus 1, UniProt Q76059); test: Inhibition of HIV-1 Nucleocapsid protein p7 (no inhibition)
Human immunodeficiency virus 1 nucleocapsid, sequence (Q76059 whole entry): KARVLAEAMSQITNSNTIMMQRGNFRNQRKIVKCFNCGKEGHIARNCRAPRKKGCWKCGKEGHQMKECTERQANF

[7] = biological target: Human immunodeficiency virus type 1 protease (Human immunodeficiency virus 1, UniProt Q72874); test: The compound is evaluated for the inhibitory against HIV -1 protease, a 30% inhibition of HIV-1 protease was observed at a concentration of 100 uM
CEM-SS [8] = test: Inhibitory concentration for cytopathicity of HIV-1 in CEM-SS cells; type: functional, cell-based; conditions: Homo sapiens; summary of the method: as §1
CEM-SS [9] = test: The compound is evaluated for the therapeutic index, which is the CC50 divided by the EC50.; type: functional; summary of the method: as §1

Row | SMILES | EC50 (CEM-SS [1]) | CC50 (CCRF-CEM) | IC50 [2] | TI [3] | IC50 [4] | IC50 [5] | IC50 [6] | IC50 [7] | EC50 (CEM-SS [8]) | TI (CEM-SS [9])
1 | CC=C(c1cc(Br)c(OC)c(C(=O)OC)c1)c1cc(Br)c(OC)c(C(=O)OC)c1 | Not Active | 10 µM | 26 µM |  |  |  |  |  |  | 
2 | COC(=O)c1cc(C(=CC(=O)O)c2cc(Cl)c(OC)c(C(=O)OC)c2)cc(Cl)c1OC | Not Active | 48 µM | > 100 µM |  |  |  |  |  |  | 
3 | CC1(C)OC(=O)c2cc(C(=CCCO)c3cc(Cl)c4c(c3)C(=O)OC(C)(C)O4)cc(Cl)c2O1 | Not Active | 18.8 µM | > 100 µM |  |  |  |  |  |  | 
4 | CCCCCC1OC1(c1cc(Br)c(OC)c(C(=O)OC)c1)c1cc(Br)c(OC)c(C(=O)OC)c1 (stereo unspecified) | Not Active | > 100 µM | 5.6 µM |  |  |  |  |  |  | 
5 | COC(=O)c1cc(C(=CCCN)c2cc(Cl)c(OC)c(C(=O)OC)c2)cc(Cl)c1OC | Not Active | 15 µM | 63 µM |  |  |  |  |  |  | 
6 | COC(=O)c1cc(C(=CCCN=[N+]=[N-])c2cc(Cl)c(OC)c(C(=O)OC)c2)cc(Cl)c1OC |  | 41.8 µM | 2 µM | 155 | No inhibition | 9.9 µM | Not Active | > 100 µM | 0.27 µM | 
7 | COC(=O)c1cc(C(=CC(=O)OC(C)(C)C)c2cc(Cl)c(OC)c(C(=O)OC)c2)cc(Cl)c1OC | Not Active | > 100 µM | > 100 µM |  |  |  |  |  |  | 
8 | COC(=O)c1cc(C(=CCCO)c2cc(Br)c(OC)c(C(=O)OC)c2)cc(Br)c1OC |  | > 316 µM | 31.6 µM |  |  |  |  |  | 6 µM | >52
9 | C=C(c1cc(Br)c(OC)c(C(=O)OC)c1)c1cc(Br)c(OC)c(C(=O)OC)c1 | Not Active | 316 µM | > 100 µM |  |  |  |  |  |  | 
10 | COc1c(Cl)cc(C(=CCCCC(=O)O)c2cc(Cl)c(OC)c(C(=O)O)c2)cc1C(=O)O |  | > 316 µM | > 100 µM |  |  |  |  |  | 180 µM | 1.7
11 | COC(=O)c1cc(C(=CCCO)c2cc(Cl)c(OC)c(C(=O)OC)c2)cc(Cl)c1OC |  | 16.8 µM | > 100 µM |  |  |  |  |  | 8.6 µM | 2
